Experimental data as given in article PMC4179762 (Drug Design, Development and Therapy, 2014).

Columns and labels:
hH3R [1] = target: T1, hH3R (Homo sapiens, UniProt Q9Y5N1); assay: hH3R radioligand competition binding assay
Method in brief: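 HEK-293 membranes stably expressing hH3R, sonicated at 4°C, in 12.5 mM MgCl2/100 mM NaCl/75 mM Tris-HCl pH 7.4; 20–25 μg/well. […] Unlabeled histamine defined non-specific binding. PEI-treated GF/B filtration, scintillation counting, nonlinear fit; Ki by Cheng–Prusoff.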

hH3R [2] = target: T1, hH3R; assay: Metric analyses; details: LELP=clogP/LE
hH4R [3] = target: T2, hH4R (Homo sapiens, UniProt Q9H3N8); assay: Metric analyses; details: LELP=clogP/LE
hH4R [4] = target: T2, hH4R; assay: hH4R radioligand competition binding assay; details: compared to compound 3
Method in brief: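 Sf9 membranes co-expressing hH4R with Gαi2 and Gβ1γ2, pelleted (16,000 g, 10 min, 4°C) into 12.5 mM MgCl2/1 mM EDTA/75 mM Tris-HCl pH 7.4; 35 μg/well. Incubated 60 min, 25°C, shaking, with 10 nM [3H]histamine and seven test concentrations (0.1 nM–100 μM), triplicate. Non-specific binding with 100 μM histamine. PEI-treated GF/B filtration, scintillation counting; Ki by Cheng–Prusoff.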

hH3R [5] = target: T1, hH3R; assay: hH3R saturation binding experiments with [3H]Nα-methylhistamine

T2 sequence (Q9H3N8 whole entry): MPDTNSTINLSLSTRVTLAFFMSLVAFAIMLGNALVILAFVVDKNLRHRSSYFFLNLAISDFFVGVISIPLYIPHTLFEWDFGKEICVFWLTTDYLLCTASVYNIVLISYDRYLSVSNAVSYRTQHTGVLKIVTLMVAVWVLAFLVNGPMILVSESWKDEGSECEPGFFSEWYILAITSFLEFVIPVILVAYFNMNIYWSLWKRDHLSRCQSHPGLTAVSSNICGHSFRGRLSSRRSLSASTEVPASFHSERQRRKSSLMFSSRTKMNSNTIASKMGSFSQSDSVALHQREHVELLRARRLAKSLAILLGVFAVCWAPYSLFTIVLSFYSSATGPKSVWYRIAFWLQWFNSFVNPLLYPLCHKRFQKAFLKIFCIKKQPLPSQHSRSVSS
T1 sequence (Q9Y5N1 whole entry): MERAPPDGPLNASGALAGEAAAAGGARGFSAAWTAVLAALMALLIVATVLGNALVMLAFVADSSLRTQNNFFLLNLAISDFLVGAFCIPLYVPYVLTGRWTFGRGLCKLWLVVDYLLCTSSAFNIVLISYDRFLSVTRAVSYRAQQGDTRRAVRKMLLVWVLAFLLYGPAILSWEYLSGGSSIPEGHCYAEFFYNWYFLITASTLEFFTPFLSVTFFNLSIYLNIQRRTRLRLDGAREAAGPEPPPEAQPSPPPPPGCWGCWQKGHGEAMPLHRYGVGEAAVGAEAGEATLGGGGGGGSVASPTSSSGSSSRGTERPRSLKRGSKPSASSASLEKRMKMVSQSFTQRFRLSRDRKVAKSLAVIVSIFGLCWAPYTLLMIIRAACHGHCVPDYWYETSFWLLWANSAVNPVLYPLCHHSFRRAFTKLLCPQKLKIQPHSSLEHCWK

Compound: c1ccc(CNc2ccnc(Nc3ccc(OCCCN4CCCCC4)cc3)n2)cc1 [Compound 5, N^4-benzyl-N^2-(4-(3-(piperidin-1-yl)propoxy)phenyl)pyrimidin-2,4-diamine]
- Ratio hH4R/hH3R (hH3R [1]; receptor subtype selectivity, Ki hH4R / Ki hH3R): more than 6,500
- LELP (hH3R) (hH3R [2]): 12.79
- LELP (hH4R) (hH4R [3]): 23.57

Compound: CN1CCN(c2cc(Nc3ccc(OCCCN4CCCCC4)cc3)nc(N)n2)CC1 [Compound 3, 6-(4-methylpiperazin-1-yl)-N^4-(4-(3-(piperidin-1-yl)propoxy)phenyl)pyrimidin-2,4-diamine]
- fold increased affinity for hH3R (hH3R [1]; vs compound 2): 49 ×
- LELP (hH4R) (hH4R [3]): 15.17

Compound: 6-(4-methylpiperazin-1-yl)-N-(4-(3-(piperidin-1-yl)propoxy)benzyl)pyrimidin-2,4-diamine [Compound 4]
- fold weaker affinity for hH3Rs (hH3R [1]; compared to compound 3): ~5 ×
- fold higher affinity for hH4Rs (hH4R [4]): 3 ×
- LELP (hH4R) (hH4R [3]): 13.11

Compound: CNCCc1cnc[nH]1 [[^3H] N^α-MeHA, [^3H]N^α-methylhistamine]
- Kd (hH3R [5]; read-out: Kd value of radioligand at hH3R, HEK-293 membranes): 2.98 nM

Compound: CN1CCN(CCCOc2ccc(Nc3nccc(NCc4ccccc4)n3)cc2)CC1 [Compound 6, N^4-benzyl-N^2-(4-(3-(4-methylpiperazin-1-yl)propoxy)phenyl)pyrimidin-2,4-diamine]
- LELP (hH3R) (hH3R [2]): 13.55
- LELP (hH4R) (hH4R [3]): 17.82

Compound: [3H]CNCCc1cnc[nH]1 [[^3H] N^α-MeHA, [^3H]N^α-methylhistamine]
- pKd of radioligand at hH3R (hH3R [5]; HEK-293 membranes): 8.53±0.01
